An excerpt weighted towards active compounds, which were near 1.3% of everything screened.
HKDC1 inhibitor: HKDC1 hexokinase inhibitors, primary screen, biochemical, fluorescence, uHTS; Q2TB90; recombinant HKDC1, G6PDH/diaphorase resazurin coupled fluorescence; inhibition, % at 20 µM; hit rate 0.16% among 340,000; AID 493160, 2011;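 active = inhibition above about 35% when tested at 20 µM, limit read from the data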;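 note: plate controls were DMSO wells with enzyme for no effect and DMSO wells lacking enzyme for full effect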
Target sequence (Q2TB90 whole entry, looked up): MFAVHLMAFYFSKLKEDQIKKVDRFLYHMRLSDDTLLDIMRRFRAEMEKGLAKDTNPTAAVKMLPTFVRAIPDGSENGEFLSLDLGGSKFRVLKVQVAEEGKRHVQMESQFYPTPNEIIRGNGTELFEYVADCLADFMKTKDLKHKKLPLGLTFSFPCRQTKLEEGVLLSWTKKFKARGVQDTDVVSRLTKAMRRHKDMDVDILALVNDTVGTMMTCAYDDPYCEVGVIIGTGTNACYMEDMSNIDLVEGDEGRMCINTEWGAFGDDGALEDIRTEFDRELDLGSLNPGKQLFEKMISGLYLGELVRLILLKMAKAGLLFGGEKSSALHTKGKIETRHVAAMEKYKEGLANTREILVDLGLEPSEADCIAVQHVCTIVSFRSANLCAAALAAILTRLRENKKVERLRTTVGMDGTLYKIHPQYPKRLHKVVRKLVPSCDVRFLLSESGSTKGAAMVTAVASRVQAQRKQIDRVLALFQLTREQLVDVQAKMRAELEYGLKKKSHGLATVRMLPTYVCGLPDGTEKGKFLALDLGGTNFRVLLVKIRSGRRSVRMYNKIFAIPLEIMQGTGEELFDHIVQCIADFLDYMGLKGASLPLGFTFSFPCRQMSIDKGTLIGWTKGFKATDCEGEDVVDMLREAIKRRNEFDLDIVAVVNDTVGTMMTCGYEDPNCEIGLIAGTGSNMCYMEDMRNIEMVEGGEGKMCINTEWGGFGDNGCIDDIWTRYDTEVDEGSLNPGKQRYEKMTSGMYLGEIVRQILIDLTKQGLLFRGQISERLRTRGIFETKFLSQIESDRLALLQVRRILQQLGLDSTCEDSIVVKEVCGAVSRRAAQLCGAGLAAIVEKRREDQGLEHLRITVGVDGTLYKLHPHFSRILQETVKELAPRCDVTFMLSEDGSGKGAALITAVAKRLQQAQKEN
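System: Recombinant HKDC1 hexokinase | Amount: HKDC1 at 5 µg/mL | Reagent: Glucose with 1 mM ATP | Doses: Single 20 µM dose | Incubation: Reaction time 90 min, room temperature, protected from light | Signal: Coupled resazurin fluorescence, excitation 525 nm, emission 613 nm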
G6PDH CS: L. mesenteroides G6PDH inhibitors, counter-screen for G6PDH-coupled screening assays, biochemical, Leuconostoc mesenteroides enzyme. inhibition, % at 5 µM. hit rate 0.12% among 200,000. glucose-6-phosphate dehydrogenase [Leuconostoc mesenteroides]. Purified L. mesenteroides G6PDH, diaphorase/resazurin coupled fluorescence, 45 min; in the data active = inhibition above about 50%
Diaphorase inh: diaphorase inhibitors and chemical oxidizers, primary screen, counter-screen for diaphorase-coupled primary assays, biochemical, uHTS, resorufin fluorescence; AID 1217, 2008; hit rate 0.69% among 190,000; diaphorase resazurin-to-resorufin fluorescence, NADH, 16 min; bacterial (C. kluyveri) enzyme, not human; inhibition, % at 20 µM;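 active = primary screen inhibition at 20 µM above a set limit, cut at about 50% in these data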;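 note: plate controls were DMSO with full reaction for no effect and wells lacking NADH for full effect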
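controls = No-NADH positive control and DMSO neutral control | system = Clostridium kluyveri diaphorase enzyme | timing = reaction incubation of 16 min at room temperature | signal = resorufin fluorescence 544/590 nm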
PfGluPho inh: PfG6PD enzyme inhibitors, primary screen, biochemical, fluorescence intensity, uHTS. glucose-6-phosphate dehydrogenase-6-phosphogluconolactonase (Plasmodium falciparum 3D7). PfGluPho enzyme, NADPH resazurin-diaphorase fluorescence. inhibition, % at 20 µM. hit rate 0.78% among 350,000. AID 504690, 2011;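 active = inhibition reaching at least a set limit at 20 µM in the primary screen, cut at about 59% in these data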;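 note: 0% = DMSO wells with substrate and 100% = DMSO wells lacking glucose-6-phosphate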
HKDC1 act conf: HKDC1 hexokinase activators, confirmation, biochemical, single concentration; hit rate 14% among 740; inhibition, % at 20 µM; shares compounds with HKDC1 inhibitor; recombinant HKDC1, G6PDH/diaphorase resazurin fluorescence; stronger effect = lower value;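 active = inhibition at or below a set negative limit, negative inhibition meaning the enzyme was activated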
An asterisk follows results filed as active.

What do the screens show for `COc1ccc(S(N)(=O)=O)cc1C(=O)OCC(=O)N1CC(=O)Nc2ccccc21`?
HKDC1 inhibitor: -1.1; PfGluPho inh: 6.8

Results for O=C(Nc1ccccc1)Nc1cccc2cccnc12 ?
HKDC1 inhibitor: 6.4; G6PDH CS: 8.3; Diaphorase inh: 11.4; PfGluPho inh: 49.3

How did O=C(NC(=S)NNC(=O)c1cnccn1)c1ccc(F)cc1 do in these assays?
HKDC1 inhibitor: -48.5; G6PDH CS: -4.3; Diaphorase inh: 64.4*; PfGluPho inh: 24.9; HKDC1 act conf: -36.1*

Results for Cc1ccccc1NC(=O)c1ccc([N+](=O)[O-])o1 ?
HKDC1 inhibitor: 1.3; G6PDH CS: 1.9; Diaphorase inh: 6.3; PfGluPho inh: 16.7

How did CC(C)c1ccc(S(=O)(=O)/N=C2/C=C(Sc3ncn[nH]3)C(=O)c3ccccc32)cc1 do in these assays?
HKDC1 inhibitor: 63.9*; G6PDH CS: 22.4; Diaphorase inh: 24.1; PfGluPho inh: 104.1*; HKDC1 act conf: 60.8

Results for N#Cc1c(N)nc2c3c(sc(=N)c2c1N)NC(=O)CC3c1ccccc1 (configuration not stated) ?
HKDC1 inhibitor: 7.6; G6PDH CS: -15.6; Diaphorase inh: 26.2; PfGluPho inh: 34.0

How did O=C(CSc1nc2ccccc2c(=O)[nH]1)c1cccs1 do in these assays?
HKDC1 inhibitor: 0.1; G6PDH CS: 5.8; Diaphorase inh: 15.5; PfGluPho inh: -28.0

Results for CCCc1cc(=O)oc2cc(C)cc(OC(C)C(=O)NCc3ccccn3)c12 (configuration not stated) ?
HKDC1 inhibitor: -7.0; PfGluPho inh: -11.1

Results for COc1ccc(/C=C/C(=O)NC(=S)NNC(=O)c2cnccn2)cc1 ?
HKDC1 inhibitor: -40.3; PfGluPho inh: -10.6; HKDC1 act conf: -58.3*

Results for CCOC(=O)C(CC(=O)O)=C(c1ccccc1)c1ccccc1 ?
HKDC1 inhibitor: 2.2; PfGluPho inh: -31.4

Results for O=C(NCCc1ccccc1)c1cnn2c(C(F)F)cc(C3CC3)nc12 ?
HKDC1 inhibitor: 47.0*; G6PDH CS: 3.6; Diaphorase inh: 64.3*; PfGluPho inh: 48.8; HKDC1 act conf: 59.8

How did O=C(Nc1ccc(S(=O)(=O)Nc2ncccn2)cc1)c1ccc2ncsc2c1 do in these assays?
HKDC1 inhibitor: 33.9; PfGluPho inh: 15.4; HKDC1 act conf: 33.1

Results for Nc1cc(=O)[nH]c(SCC(=O)Nc2ccc(N3CCCCC3)cc2)n1 ?
HKDC1 inhibitor: -3.0; PfGluPho inh: -1.1

How did NC(=S)N=Nc1c(O)cc(O)c2[nH]c(=O)ccc12 do in these assays?
HKDC1 inhibitor: 35.2*; PfGluPho inh: 93.0*; HKDC1 act conf: 26.8

How did Nc1ccc2ccc(O)cc2c1 do in these assays?
HKDC1 inhibitor: 14.9; PfGluPho inh: 32.4

Results for CCCCC(=O)Nc1c2c(nn1-c1ccc(C)cc1)CS(=O)(=O)C2 ?
HKDC1 inhibitor: -1.8; PfGluPho inh: -1.9

How did CC(=O)c1ccc2c(c1)C1C=CCC1C(c1ccncc1)N2 (configuration not stated) do in these assays?
HKDC1 inhibitor: 11.3; G6PDH CS: 6.7; Diaphorase inh: 19.8; PfGluPho inh: 33.1

Results for CC1=C(SCc2ccccc2)C(=O)c2ccccc2C1=O ?
HKDC1 inhibitor: 44.0*; PfGluPho inh: 105.1*; HKDC1 act conf: 23.9

How did CCc1ccc(-c2cc(C)no2)cc1S(=O)(=O)N1CCOc2ccc(C)cc21 do in these assays?
HKDC1 inhibitor: 4.9; PfGluPho inh: 17.1

Results for CC(C)n1nc(C(=O)Nc2cccc(S(=O)(=O)N3CCOCC3)c2)c2ccccc2c1=O ?
HKDC1 inhibitor: -5.6; PfGluPho inh: 14.2

How did CCOC(=O)c1ccc(OCCOc2cccc(C)c2)cc1 do in these assays?
HKDC1 inhibitor: -0.7; PfGluPho inh: 9.8

Results for CCc1cccc(NC(=O)C2CCCN2S(=O)(=O)c2ccc3c(c2)CC(C)N3C(C)=O)c1 (configuration not stated) ?
HKDC1 inhibitor: -6.5; PfGluPho inh: -5.5

Source: PubChem BioAssay
